Assay results pooled from the literature.
pIC50: −log10 of the molar value.
SLCO1B1: Solute carrier organic anion transporter family member 1B1 (SLCO1B1, Homo sapiens, UniProt Q9Y6L6)
JAK1: Tyrosine-protein kinase JAK1 (JAK1, Homo sapiens, UniProt P23458)
CHRM1: Muscarinic acetylcholine receptor M1 (CHRM1, Homo sapiens, UniProt P11229)
LNPEP: Leucyl-cystinyl aminopeptidase (LNPEP, Homo sapiens, UniProt Q9UIQ6)
DSTYK: Dual serine/threonine and tyrosine protein kinase (DSTYK, Homo sapiens, UniProt Q6XUX3)
Cruzipain: Cruzipain (Trypanosoma cruzi, UniProt P25779)
F12: Coagulation factor XII (F12, Homo sapiens, UniProt P00748)
MMP13: Collagenase 3 (MMP13, Homo sapiens, UniProt P45452)
PBRM1 bromodomain: Protein polybromo-1, bromodomain (PBRM1, Homo sapiens, UniProt Q86U86)

SMILES	target	test	system	conditions	pIC50
CCOC(=O)Nc1ccc2c(c1)N(C(=O)CCN1CCOCC1)c1ccccc1S2	SLCO1B1	transporter uptake, inhibitor, fluorescence	CHO	30 min, pH 7.4	5.09
Oc1c2ccccc2c2c3c(cccc13)N=N2	JAK1	enzyme activity, inhibitor	–	–	6.01
CCn1c(-c2nc3cc(C(=O)N4CCC[C@@H](N)C4)cc(OC)c3n2C)cc2cccnc21	CHRM1	calcium signal, antagonist, fluorescence	–	–	4.20
CCC1CN(C(=O)NCC(F)(F)F)CC1c1nc(N)nc2[nH]ccc12 (stereo not drawn)	JAK1	enzyme activity, inhibitor, ADP detection	–	–	5.02
O=S(=O)(Nc1cccc(-c2nnn[nH]2)c1)c1scc2ccccc12	LNPEP	enzyme activity, inhibitor, fluorescence	–	–	4.96
Nc1ncc2c(n1)-c1c([nH]c3ccc(-c4ccc(F)cc4)cc13)CCC2	DSTYK	enzyme activity, inhibitor, radiometric	–	–	5.41
O=C(COc1ccccc1Br)NCCc1nc2ccccc2[nH]1	Cruzipain	enzyme activity, inhibitor	–	–	6.40
COC(=O)c1nc(N)n(C(=O)c2ccc(C(C)(C)C)cc2)n1	F12	enzyme activity, inhibitor, absorbance	–	–	~6.96
CC/C=C\C/C=C\C/C=C\C/C=C\C/C=C\CCCC(=O)O	DNA polymerase delta catalytic subunit (POLD1, Homo sapiens, UniProt P28340)	enzyme activity, inhibitor	–	–	4.41
O=S(=O)(Nc1cccc(-c2nnn[nH]2)c1)c1ccc(C(F)(F)F)c(F)c1	LNPEP	enzyme activity, inhibitor, fluorescence	–	–	5.12
Cn1nc(C(=O)NCc2ccc(C(=O)O)cc2)cc1-c1ccc2[nH]c(-c3ccncn3)cc2c1	MMP13	enzyme activity, inhibitor, FRET	–	–	9.09
COc1ccc(NC(=O)COC(=O)C(CC(C)C)N2C(=O)C3CC=CCC3C2=O)cc1Cl (stereo not drawn)	Cruzipain	enzyme activity, inhibitor, fluorescence	–	–	6.05
CCOc1ccc(C[C@@H](N)C(=O)N[C@@H](Cc2ccccc2)C(=O)NC2CCN(C(=N)N)CC2)cc1	Coagulation factor XII, trypsin-like site (F12, Homo sapiens, UniProt P00748)	enzyme activity, inhibitor, fluorescence	–	–	< 5.00
Cc1noc(-c2cc3cc(-c4nc(C(=O)NCc5cccnc5)[nH]c4C)ccc3[nH]2)n1	MMP13	enzyme activity, inhibitor, FRET	–	–	9.19
C[N+]1(C)CCC(OC(=O)C(c2ccccc2)c2ccccc2)CC1	CHRM1	ligand displacement, radioligand	–	–	8.28
CCn1ncc2c1-c1cnc(N)c(c1)O[C@H](C)c1cc(F)ccc1-c1nn(C)nc1C2	DSTYK	enzyme activity, inhibitor, radiometric	–	–	6.23
Cc1ccc(S(=O)(=O)Nc2cccc(-c3nnn[nH]3)c2)cc1C(F)(F)F	LNPEP	enzyme activity, inhibitor, fluorescence	–	–	5.64
N[C@@H](CC(=O)N1CCN(C(c2ccc(F)cc2)c2ccc(F)cc2)CC1)C(=O)N1Cc2ccccc2C1	Lysosomal Pro-X carboxypeptidase (PRCP, Homo sapiens, UniProt P42785)	enzyme activity, inhibitor	–	–	5.07
CC(C)C[C@H](NC(=O)[C@H]1O[C@@H]1C(=O)O)C(=O)NCCCCN=C(N)N	Papain (Carica papaya, UniProt P00784)	enzyme activity, inhibitor	–	–	9.82
CN(c1cccc(-c2nnn[nH]2)c1)S(=O)(=O)c1cc(Br)c(Cl)s1	LNPEP	enzyme activity, inhibitor, fluorescence	–	–	4.93
COc1ccc(Cl)cc1NC(=O)COC(=O)C(CC(C)C)N1C(=O)C2CC=CCC2C1=O (stereo not drawn)	Cruzipain	enzyme activity, inhibitor	–	–	4.89
CCCC[C@H](NC(=O)C1CN(C)C1)c1ncc(-c2cc3ccccc3nc2OC)[nH]1	Histone deacetylase 11 (HDAC11, Homo sapiens, UniProt Q96DB2)	enzyme activity, inhibitor	–	–	< 4.52
O=c1ccc2c(OCCCCOc3cccc(O)c3)c3ccoc3cc2o1	Potassium voltage-gated channel subfamily A member 3 (Kcna3, Mus musculus, UniProt P16390)	ion current, inhibitor, patch clamp	–	–	6.86

SMILES	target	test	system	conditions	pIC50
CC[C@@H](C(=O)Nc1ccc(C(N)=O)c(F)c1)n1cc(OC)c(-c2cc(Cl)ccc2-n2cc(C(F)(F)F)nn2)cc1=O	F12	enzyme activity, inhibitor	–	–	< 5.70
CO[C@H]1/C=C/O[C@@]2(C)Oc3c(C)c(O)c4c(O)c(c(/C=N/N5CCN(C)CC5)c(O)c4c3C2=O)NC(=O)/C(C)=C\C=C\[C@H](C)[C@H](O)[C@@H](C)[C@@H](O)[C@@H](C)[C@H](OC(C)=O)[C@@H]1C	SLCO1B1	transporter uptake, inhibitor, fluorescence	CHO	30 min, pH 7.4	5.89
Cn1nc(C(=O)NCc2ccc(C(=O)O)cc2)cc1-c1ccc2[nH]c(-c3cncnc3)cc2c1	MMP13	enzyme activity, inhibitor, FRET	–	–	8.17
C=CCOc1cccc2c1-c1c(c3c(n1C(C)C)CCCC3=O)C2=O	Casein kinase II subunit alpha' (CSNK2A2, Homo sapiens, UniProt P19784, C336S)	enzyme activity, inhibitor	–	–	6.56
Cc1cc(N2CCc3c(c(C)nn3CC34CCC(NC(=O)[C@@H]5COCCN5)(CC3)CC4)C2)c2cnn(C)c2n1	Toll-like receptor 7 (TLR7, Homo sapiens, UniProt Q9NYK1)	IL-6 release, inhibitor	–	–	9.15
O=S(=O)(Nc1cccc(-c2nnn[nH]2)c1)c1ccc(Br)cc1F	LNPEP	enzyme activity, inhibitor, fluorescence	–	–	5.26
Cc1noc(-c2cc3cc(-c4nc(C(=O)NCc5ccc(=O)[nH]c5)[nH]c4C)ccc3[nH]2)n1	MMP13	enzyme activity, inhibitor, FRET	–	–	9.48
Nc1nc(N)c2nc(CNc3cccc4ccccc34)cnc2n1	Cytochrome P450 3A4 (CYP3A4, Homo sapiens, UniProt P08684)	enzyme activity, inhibitor, luciferase	–	–	4.18
O=S(=O)(Nc1cccc(-c2nnn[nH]2)c1)c1cc(C(F)(F)F)ccc1C(F)(F)F	LNPEP	enzyme activity, inhibitor, fluorescence	–	–	6.10
Cc1ncsc1-c1ccc(CNC(=O)[C@@H]2C[C@H](O)CN2C(=O)[C@@H](NC(=O)C2(F)CC2)C(C)(C)C)c(OCCc2ccc(CN3CCN(c4cc(-c5ccccc5O)nnc4N)CC3)cc2)c1	PBRM1 bromodomain	cell-free assay, TR-FRET	–	–	5.96
COc1ccc2c(Oc3ccc4c(C(=O)Nc5ccccc5N)cccc4c3)ccnc2c1	JAK1	enzyme activity, inhibitor	–	–	< 6.30
O=C(COc1ccc(Cl)cc1)N1CCN(Cc2ccc3c(c2)OCO3)CC1	SLCO1B1	transporter uptake, inhibitor, fluorescence	CHO	30 min, pH 7.4	4.46
Nc1ncnc2c1ncn2[C@@H]1O[C@H](CN(CC[C@H](N)C(=O)O)Cc2ccc3ccccc3c2)[C@@H](O)[C@H]1O	Histone-lysine N-methyltransferase NSD2 (NSD2, Homo sapiens, UniProt O96028)	enzyme activity, inhibitor	–	–	< 4.30
CCOc1ccc2c(-c3cc(C)nc(Nc4cc(OC)cc(C(F)(F)F)c4)n3)cnn2n1	Dual specificity protein kinase CLK2 (CLK2, Homo sapiens, UniProt P49760)	enzyme activity, inhibitor	–	–	< 5.00
Cc1ncsc1-c1ccc(CNC(=O)[C@@H]2C[C@H](O)CN2C(=O)[C@@H](NC(=O)C2(F)CC2)C(C)(C)C)c(OCCOc2ccc(CN3CCN(c4cc(-c5ccccc5O)nnc4N)CC3)cc2)c1	PBRM1 bromodomain	cell-free assay, TR-FRET	–	–	6.29
CCNC(=O)c1nc(-c2ccc3[nH]c(-c4nc(C)no4)cc3c2)c(C)[nH]1	MMP13	enzyme activity, inhibitor, FRET	–	–	7.96
C[C@]12CC[C@@H]3c4ccc(OS(=O)(=O)O)cc4CC[C@H]3[C@@H]1CCC2=O	SLCO1B1	transporter uptake, inhibitor, fluorescence	CHO	30 min, pH 7.4	7.22
Cn1cc(-c2cc3cc(-c4cc(C(=O)NCc5ccc(C(=O)O)cc5)nn4C)ccc3[nH]2)cn1	MMP13	enzyme activity, inhibitor, FRET	–	–	8.80
O=S(=O)(Nc1cccc(-c2nnn[nH]2)c1)c1cc2ccccc2s1	LNPEP	enzyme activity, inhibitor, fluorescence	–	–	5.23
Nc1ccccc1S(N)(=O)=O	SLCO1B1	transporter uptake, inhibitor, fluorescence	CHO	30 min, pH 7.4	< 4.00
O=S(=O)(Nc1cccc(-c2nnn[nH]2)c1)c1cc(C(F)(F)F)cc(C(F)(F)F)c1	LNPEP	enzyme activity, inhibitor, fluorescence	–	–	5.39
NCc1ccc(Nc2ncc(F)c(Nc3ccccc3)n2)cc1	Serine/threonine-protein kinase PAK 4 (PAK4, Homo sapiens, UniProt O96013)	enzyme activity, inhibitor	–	lysate	< 5.00
